# Reference: article PMC11224971 (The Oncologist, 2024)
# Assays:
# Type in all cases: in vivo, human
# [1] = system: relapsed or refractory advanced solid tumors harboring deleterious genetic alterations in the DDR pathway; assay: NCI-COG Pediatric MATCH phase II subprotocol; settings: 135 mg/m^2/dose BID oral
# Procedure, shortened: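 Relapsed/refractory pediatric solid tumors (incl. CNS, non-Hodgkin lymphoma, histiocytosis) assigned by centralized tumor sequencing showing a deleterious BRCA1/2, RAD51C/D or ATM alteration, without germline subtraction or LOH analysis. Oral tablets 135 mg/m²/dose (max 225 mg/dose) twice daily, given continuously in 28-day cycles. Primary endpoint was objective response.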
# [2] = Pediatric MATCH arm H: safety and tolerability
# [3] = Steady-state pharmacokinetics in plasma, cycle 1 day 8
# Procedure, shortened: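 Plasma was sampled at steady state on cycle 1, day 8, after oral 135 mg/m²/dose BID. AUCSS was calculated by linear trapezoidal approximation through the day-8 24-hour dosing interval. The 24 h concentration was assumed equal to the predose concentration. CLSS was calculated as dose/AUCSS. Cmax, Tmax and t½ were also reported.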
structure (smiles),measurement,setting,value
O=C(c1cc(Cc2n[nH]c(=O)c3ccccc23)ccc1F)N1CCN(C(=O)C2CC2)CC1 [Olaparib],Objective response (complete + partial response),[1]; 6 patients enrolled,no responses
same,"Median duration assessments, OS","[1]; 6 patients, 95% CI: 0.8-NA",2.5 months (95% CI: 0.8-NA)
same,"Median duration assessments, PFS","[1]; Kaplan-Meier, 6 patients, 95% CI: 0.4-NA",1.5 months (95% CI: 0.4-NA)
same,"Response assessment, PD (number of patients, %)","[1]; RECIST 1.1, 6 patients evaluated for efficacy",3 (50%)
same,Dose-limiting toxicities,"[2]; 2 patients evaluable for DLT, cycle 1, 135 mg/m^2/dose BID",no dose-limiting toxicities
same,Hematologic toxicity (overall),"[2]; 6 patients evaluable for toxicity, 135 mg/m^2/dose BID",Minimal hematologic toxicity
same,Patients with grade 1/2 anemia,"[2]; number of patients, 6 evaluable for toxicity",3
same,Allergic reaction leading to removal from study,"[2]; one patient (biallelic tumor loss of ATM), first dose, recurring upon rechallenge",acute allergic reaction (hives)
same,"Clearance at steady state, mean ± SD","[3]; dose/AUCSS, dose level 1, 135 mg/m^2 BID oral tablet, n = 3",4.1 ± 3.6 L/h/m^2
same,AUC(0-t),"[3]; human, plasma, po, 135 mg/m2",48800 ± 27800 ng·h/mL
same,Cmax,"[3]; human, plasma, po, 135 mg/m2",7500 ± 2700 ng/mL
same,Tmax,"[3]; human, plasma, po, 135 mg/m2",1 to 4 h
same,half-life,"[3]; human, plasma, po, 135 mg/m2",5.6 ± 4.6 h
